# Compound activity (PubChem)
# Most compounds without a hit are left out; they make up all but 5.5% or so of the library.
# STAT3 activator – activators of IL-6 induced STAT3 signaling; U3A cells, IL-6 STAT3-luciferase reporter, luminescence; 100% = signal with IL-6 EC80 alone; hit rate 0.91% among 190,000; activation (% of control), % at 5.6 µM;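 active means activation above the screen-wide mean of compound activation plus 3 SD, cut at about 130% in these data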;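 further: 0% = background luminescence of wells with medium and substrate only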
#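 Material: STAT3-luciferase reporter U3A cells; Probe or stimulus: IL-6 (33 ng/mL); Incubation: compound pre-incubation 1 h before IL-6, then 6 h stimulation at 37 °C; Technique: luminescence from STAT3-driven luciferase reporter; Evaluation: % activation versus median of IL-6-stimulated wells; Controls: IL-6-only high control.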
# STAT3 inh – STAT3 signaling inhibition; inhibition, % at 5.5 µM; U3A cells, IL-6 STAT3-luciferase reporter, luminescence; host cell line lacks STAT1; AID 862; hit rate 0.89% among 190,000;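 active means inhibition above the mean inhibition across all screened compounds plus 3 SD, cut at about 44% in these data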;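 further: 0% = DMSO only wells and 100% = 100 µM nifuroxazide control wells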
# STAT1 act – increases IFN-gamma driven STAT1 reporter signal; NIH 3T3 STAT1-luciferase reporter, luminescence; 100% = IFN-gamma alone, no compound; activation (% of control), % at 5.5 µM; hit rate 2.6% among 200,000; AID 932;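 active means activation above the screen-wide mean activation plus 3 SD, cut at about 130% in these data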;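 further: raw ratio to IFN-gamma control signal so 100% means no change and 0% no light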
# HSV augment – increases HSV replication in cells; HSV replication augmentation in cells, fold increase; maximum fold increase; hit rate 0.005% among 220,000; in the data active means maximum fold increase above about 1.5; tested in PC3 cells
# Cl transport mod – modulates chloride dependent transport by human KCC2. hit rate 2.2% among 190,000. KCC2 cells, thallium flux FluoZin-2 fluorescence. B-score of Tl+ flux slope (higher = more flux/activation; lower = inhibition) at 10 µM;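 active means thallium flux slope and its plate-corrected score both differing from the plate sample mean at a set confidence after two filtering rounds, in either direction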;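 further: slope of fluorescence scaled to starting intensity during 10 to 20 s after thallium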
# STAT1 blocker – inhibitors of IFN-gamma induced STAT1 signaling. hit rate 0.35% among 200,000. inhibition, % at 5.5 µM. NIH 3T3 STAT1-luciferase reporter, luminescence;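 active means inhibition above a set limit, the mean inhibition across all tested compounds plus 3 SD, cut at about 34% in these data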;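 further: 0% = IFN-gamma with DMSO and 100% = IFN-gamma with 300 µM nifuroxazide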
# The depositor's hits bear a star; i = inactive; . = not tested or not shown.
SMILES,STAT3 activator,STAT3 inh,STAT1 act,HSV augment,Cl transport mod,STAT1 blocker
COc1cc(/C=C2/C(=O)ON=C2c2ccccc2)ccc1O,103,-6,89,i,-0.96,12
CC1CCc2c(sc3ncn(CCO)c(=O)c23)C1 (stereo unspecified),117,-19,138*,i,-0.67,-42
CC(C)=CCC12Oc3cc(O)ccc3C1(O)Oc1cc(O)c([C@H]3C=C(C)CC(c4ccc(O)cc4O)[C@H]3C(=O)c3ccc(O)cc3O)c(O)c1C2=O (stereo partly specified),.,.,.,i,.,.
CCOC(=O)c1ccc(NC(=O)c2cn(-c3ccccc3)nc2-c2ccncc2)cc1,124,-24,95,i,-1.1,6
CC(C)(C)NC(=S)NCCc1ccccc1,104,-9,130*,i,-0.056,-33
Cc1ccnc2ccc(-c3nc4ccccc4o3)cc12,153*,-58,136*,i,.,-40
C/C(=N\N=c1/sc2ccccc2n1C)c1ccc(N2CCOCC2)cc1,111,-11,102,i,0.21,-4
CC1=Nc2ccccc2N=C(N)C1c1ccccc1 (stereo unspecified),109,-6,146*,i,-0.3,-55
CC1(C)CC(=O)C/C(=N/Nc2nc3ccccc3s2)C1,115,-13,103,i,1.6,-3
O=C(Nc1nncs1)c1cc2c(s1)CCC2,105,-4,127,i,-0.032,-29
Cc1ccc(C(=O)Nc2ccc(S(=O)(=O)N3CCOCC3)cc2)cc1,96,6,91,i,-1.3,10
CCOC(=O)Cc1csc(NC(=S)NC(=O)c2ccccc2C)n1,94,13,97,i,29*,3
CN1CCN(c2ccccc2NC(=O)c2ccc(Br)o2)CC1,90,14,101,i,0.085,-9
Cc1ccc(-c2nc3ccccc3n2C)o1,83,26,130*,i,-0.88,-32
O=C(CNc1cccc(C(F)(F)F)c1)N/N=C/C1CCCCC1,86,18,99,i,-0.53,1
Cc1ccnc(NC(=O)Nc2cccc(F)c2)n1,98,8,145*,i,.,-52
Cc1cccc(NC(=O)/C=C/c2ccc(Cl)cc2)n1,71,36,139*,i,-0.16,-44
C/C(NC(=O)c1ccccc1)=C1/C(=O)CC2C1C2(C)C (stereo unspecified),102,2,130*,i,.,-33
CCOC(=O)c1ccc(N2C(=O)c3n[nH]c(-c4ccco4)c3C2c2cccc([N+](=O)[O-])c2)cc1 (stereo unspecified),96,2,99,i,-0.41,1
O=C(NNC(=S)Nc1cccc2ccccc12)c1cccc(Br)c1,109,-10,101,i,14*,0
CCOc1ccc2nc(NC(=O)Cc3cccs3)sc2c1,108,-3,129*,i,-0.078,-31
Cc1ccc(C(=O)O/N=C(\N)c2nonc2N)cc1,96,0,134*,i,0.66,-38
COc1ccc2c(c1)CCc1c(C(=O)N(C)c3ccccc3)noc1-2,105,4,129*,i,-2.4,-34
COc1ccc(C(=O)NNC(=S)NC(=O)/C=C/c2cccs2)cc1,104,-4,102,i,13*,-3
CC(=O)n1cc([C@H]2C=C(C(=O)Nc3ccccc3)O[C@@H](OCCCCO)C2)c2ccccc21,.,.,93,i,-5.1*,9
SMILES,STAT3 activator,STAT3 inh,STAT1 act,HSV augment,Cl transport mod,STAT1 blocker
CC(C)(C)c1ccc(-c2nc(C#N)c(NCc3ccncc3)o2)cc1,107,-2,131*,i,-0.12,-34
CC(C)c1ccc(OCC(=O)N2CCCCCC2)c(Br)c1,114,-5,137*,i,-2.2,-40
Cc1cc2c3c(c1C)C1(C(=O)N3C(C)(C)CC2C)C(C#N)=C(N)Oc2cc(O)ccc21 (stereo unspecified),105,-1,109,i,0.47,-10
COc1cccc(-c2nc(Cc3ccc(OC)c(OC)c3)no2)c1,95,13,103,i,.,-3
COCC(=O)NNC(=O)c1ccccc1OC,135*,-38,99,i,.,2
CC1Cc2ccccc2N1C(=O)CSc1ccccc1 (stereo unspecified),96,8,102,i,-2.4,-3
CCOC(=O)c1c(C)[nH]c(C(=O)COC(=O)CNC(=O)c2ccccc2Cl)c1C,111,-15,132*,i,-0.42,-36
Cc1ccc(N2CCN(C(=O)N3CCOCC3)CC2)c(C)c1,93,16,94,i,-0.57,7
